The source of these data is ChEMBL document CHEMBL1129311, “Antitumor agents. 166. Synthesis and biological evaluation of 5,6,7,8-substituted-2-phenylthiochromen-4-ones” (J Med Chem, 1996).

Broadly, the inhibition is the change of the read-out against control, counted positive when it falls. By IC50 is commonly meant the concentration that inhibits the measured activity by half. Low values mean higher potency, high ones lower potency.

The target of series [1] is DNA topoisomerase II (Homo sapiens) (UniProt P11388+Q02880). Nature of the series: Inhibitory activity against DNA topoisomerase II at dose 100 uM. The class given is protein assay. An outline of the steps: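 Topo II activity read as ATP-dependent unknotting of P4 DNA. Test compound at 100 µM; % inhibition is relative to enzyme and DNA control reactions. VP-16 served as the reference inhibitor.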

A further series deals with A549. Nature of the series: Effective dose against 50% reduction in Human lung carcinoma (A-549) cell number after 3-day incubation. The series is classed as functional, cell-based.
Series [2] relates to HCT-8. Nature of the series: Effective dose against 50% reduction in Human ileocecal carcinoma (HCT-8) cell number after 3-day incubation. The class given is functional, cell-based.
Series [3] deals with KB. Nature of the series: Effective dose against 50% reduction in Human epidermoid carcinoma of the nasopharynx (KB) cell number after 3-day incubation; - indicates inactive. The series is classed as functional, cell-based.
Series [4] has as its system P388. Nature of the series: Effective dose against 50% reduction in Murine leukemia (P-388) cell number after 3-day incubation; - indicates inactive. The series is classed as functional, cell-based. Conditions: Mus musculus.
Another series concerns TE-671. Nature of the series: Effective dose against 50% reduction in Human CNS tumor (TE671) cell number after 3-day incubation; - indicates inactive. The series is classed as functional, cell-based.
Series [5] has as its system RPMI. Nature of the series: Effective dose against 50% reduction in Human melanoma (RPMI)cell number after 3-day incubation; - indicates inactive. The series is classed as functional, cell-based.
In series [6] the test system is H9. Nature of the series: Effective dose against growth of HIV infected H9 lymphocytes. The series is classed as functional. Particulars: Homo sapiens, read-out: ED50 (the source's name).
Series [7] concerns H9. Nature of the series: Inhibitory activity against growth of uninfected H9 lymphocytes. The class given is functional, cell-based. Conditions: Homo sapiens. An outline of the steps:
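Uninfected H9 cultures exposed to compound diluted in medium for 4 days at 37 °C. Cell density counted in a Coulter counter; IC₅₀ determined.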

Series [8] in a line: Therapeutic index valued has been determined in H9 cells. The class given is cell-based. Conditions: human, read-out: Therapeutic index.
Series [9] relates to P388. Nature of the series: Effective dose against 50% reduction in Murine leukemia (P-388) cell number after 3-day incubation. The series is classed as functional. Conditions: Mus musculus, P388, 72 h; read-out: ED50 (the source's name).
The subject of series [10] is RPMI. Nature of the series: Effective dose against 50% reduction in Human melanoma (RPMI)cell number after 3-day incubation. The series is classed as functional. Particulars: 72 h, read-out: ED50 (the source's name).
The test system of series [11] is HCT-8. Nature of the series: Effective dose against 50% reduction in Human ileocecal carcinoma (HCT-8) cell number after 3-day incubation. The series is classed as functional. Conditions: HCT-8, 72 h, read-out: ED50 (the source's name).
The subject of series [12] is KB. Nature of the series: Effective dose against 50% reduction in Human epidermoid carcinoma of the nasopharynx (KB) cell number after 3-day incubation. The class given is functional. Conditions: 72 h, read-out: ED50 (the source's name).

The structures appear in SMILES notation. Values after ≈ are worked out from the molar mass of the structure shown. Active and inactive are the calls of the source. No cut-off for these calls is given here.

The compound `COc1cccc(-c2cc(O)c3cc(N4CCCC4)ccc3n2)c1` gave an inhibition in series [1] of 0%.

Turning to `COc1ccc2sc(-c3ccccc3)cc(=O)c2c1`, the ED50 entry in the series with A549, with HCT-8 [2], with KB [3], with P388 [4], in the series on TE-671 and in the series with RPMI [5] was “inactive” throughout.

For `Nc1ccc2sc(-c3ccccc3)cc(=O)c2c1`, the EC50 in the series on H9 [6] turned out to be 7 µg/mL (≈ 27.6 µM). In addition, the concentration for half-maximal inhibition (IC50) in the series with H9 [7] was 7.5 µg/mL (≈ 29.6 µM). Besides, in series [8], the selectivity ratio stood at 1.1.

As to `Nc1cccc2c(=O)cc(-c3ccccc3)sc12`, the ED50 entry in the series with A549, with HCT-8 [2], in the series on KB [3] and in the series with TE-671 was “inactive” throughout. Moreover, the figures for the EC50 in the series on H9 [6], with P388 [9] and in the series on RPMI [10] were 4 µg/mL (≈ 15.8 µM), 7.46 µg/mL (≈ 29.4 µM) and 5.5 µg/mL (≈ 21.7 µM), respectively. Besides, the IC50 in the series on H9 [7] was 15 µg/mL (≈ 59.2 µM). The selectivity ratio in [8] is 3.8.

With `CC(=O)Oc1ccc2c(=O)cc(-c3ccccc3)sc2c1`, the ED50 result in the series with A549, with HCT-8 [2], with KB [3], with P388 [4], in the series with TE-671 and in the series with RPMI [5] was “inactive” each time. In addition, the EC50 in the series on H9 [6] came out at 80 µg/mL (≈ 270 µM). Also, in the series on H9 [7], the IC50 worked out at 45 µg/mL (≈ 152 µM). Also, the selectivity ratio in series [8] came out at 0.6.

On to `COc1ccc2c(=O)cc(-c3ccccc3)sc2c1`, for which the ED50 entry in the series on A549, in the series with P388 [4], in the series on TE-671 and with RPMI [5] was “inactive” throughout. Besides, the EC50 amounted to 9.16 µg/mL (≈ 34.1 µM) with HCT-8 [11] and 5.5 µg/mL (≈ 20.5 µM) with KB [12].

Turning to `O=c1cc(-c2ccccc2)sc2ccccc12`, the ED50 result in the series with A549, with HCT-8 [2], in the series on KB [3], in the series on P388 [4], in the series on TE-671 and with RPMI [5] was “inactive” throughout.

As for `COc1cccc(-c2cc(=O)c3cc(OC)c(OC)cc3s2)c1`, the ED50 result with A549 and in the series with TE-671 was “inactive” throughout. Also, the EC50 with HCT-8 [11] is 6.35 µg/mL (≈ 19.3 µM); in the series with P388 [9], 0.61 µg/mL (≈ 1.86 µM); with RPMI [10], 5.5 µg/mL (≈ 16.7 µM); in the series on KB [12], 5.5 µg/mL (≈ 16.7 µM).

As for `Oc1cc(-c2ccccc2)nc2c(S)cccc12`, the EC50 with H9 [6] was 12 µg/mL (≈ 47.4 µM). The midpoint of inhibition with H9 [7], the IC50, lay at 35 µg/mL (≈ 138 µM). Also, in series [8], the selectivity ratio turned out to be 2.9.

In the case of `COc1cc2sc(-c3ccccc3)cc(=O)c2cc1OC`, the ED50 result in the series on A549, in the series on P388 [4] and with TE-671 was “inactive” each time. For the same compound, the EC50 amounted to 9.33 µg/mL (≈ 31.3 µM) in the series on HCT-8 [11], 8.89 µg/mL (≈ 29.8 µM) in the series with RPMI [10] and 4.23 µg/mL (≈ 14.2 µM) in the series with KB [12].

Take `O=c1cc(-c2ccccc2)sc2cc(O)ccc12`: the ED50 result with A549, in the series with HCT-8 [2], in the series with KB [3], with P388 [4], in the series on TE-671 and in the series with RPMI [5] was “inactive” in each case. Besides, the EC50 in the series on H9 [6] is 7 µg/mL (≈ 27.5 µM). For the same compound, the IC50 in the series with H9 [7] turned out to be 40 µg/mL (≈ 157 µM). Besides, the selectivity ratio in [8] was 5.7.

On to `O=c1cc(-c2ccccc2)sc2cccc(O)c12`, for which the ED50 result in the series with A549, in the series on HCT-8 [2], in the series on KB [3], with P388 [4], with TE-671 and in the series with RPMI [5] was “inactive” in each case.
